Test results published in ChEMBL document CHEMBL3580587, “Design of Pyridopyrazine-1,6-dione γ-Secretase Modulators that Align Potency, MDR Efflux Ratio, and Metabolic Stability” (ACS Med Chem Lett, 2015).
pIC50: −log10 of the molar value.

Target: Gamma-secretase
Assay: Modulation of human gamma secretase overexpressed in CHO cells co-expressing wild type human APP assessed as inhibition of amyloid beta-42 production after 24 hrs by ELISA
Format: cell-based
Conditions: not given
How it was run: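 Whole-cell assay in CHO cells expressing wild-type APP; Aβ42 IC50 reported as geometric mean of at least two experiments.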

pIC50	Structure (SMILES)
6.98	Cc1cn(-c2ccc3n(c2=O)CCN(CCOc2ccccc2-c2cc(C)ns2)C3=O)cn1
7.70	Cc1cn(-c2ccc3n(c2=O)CCN(CCOc2ccc(F)cc2[C@@H](C)C(F)(F)F)C3=O)cn1
7.14	Cc1cn(-c2ccc3n(c2=O)CCN(CCOc2ccccc2-c2cc(C(F)F)no2)C3=O)cn1
7.74	Cc1cn(-c2ccc3n(c2=O)CCN(CCOc2ccccc2-c2csc(C(F)(F)F)n2)C3=O)cn1
6.89	Cc1cn(-c2ccc3n(c2=O)CCN(CCOc2ccccc2C(C)(C)C)C3=O)cn1
7.23	Cc1cn(-c2ccc3n(c2=O)CCN(CCOc2ccc(F)cc2C2CC(F)(F)C2)C3=O)cn1
7.07	Cc1cn(-c2ccc3n(c2=O)CCN(CCOc2ccc(F)cc2[C@H](C)C(F)(F)F)C3=O)cn1
7.52	Cc1cn(-c2ccc3n(c2=O)CCN(CCOc2ccc(F)cc2C(C)(C)C(F)(F)F)C3=O)cn1
7.77	Cc1cn(-c2ccc3n(c2=O)CCN(CCOc2ccccc2-c2cc(C(F)(F)F)no2)C3=O)cn1
7.60	Cc1cn(-c2ccc3n(c2=O)CCN(CCOc2ccc(F)c4nc(C(F)(F)F)sc24)C3=O)cn1
7.14	Cc1cn(-c2ccc3n(c2=O)CCN(CCOc2ccccc2C2CCC2)C3=O)cn1
8.22	Cc1cn(-c2ccc3n(c2=O)CCN([C@@H](C)COc2ccc(F)cc2[C@@H](C)C(F)(F)F)C3=O)cn1
6.52	Cc1cn(-c2ccc3n(c2=O)CCN(CCOc2ccccc2-c2csc(C)n2)C3=O)cn1

Tested on: not listed separately
Assay: Apparent intrinsic clearance in human liver microsomes
Format: ADME
Conditions: read-out: CLH(app)

CLint scaled	Structure (SMILES)
95.7 mL/min/kg	Cc1cn(-c2ccc3n(c2=O)CCN(CCOc2ccccc2C(C)(C)C)C3=O)cn1
8.1 mL/min/kg	Cc1cn(-c2ccc3n(c2=O)CCN(CCOc2cccc4ccc(F)cc24)C3=O)cn1

Tested on: MDR1 (human)
Assay: Efflux ratio of apparent permeability from basolateral to apical over apical to basolateral side in MDCK cells expressing human MDR1 at 2 uM after 5 hrs by transwell assay
Format: ADME, cell-based, Canis lupus familiaris
Conditions: dog
How it was run: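 MDR1/MDCK assay using MDCK cells transfected with the human P-glycoprotein gene; efflux ratio reported.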

efflux ratio at 5 h, 2 µM	Structure (SMILES)
1.7	Cc1cn(-c2ccc3n(c2=O)CCN(CCOc2ccccc2C(C)(C)C)C3=O)cn1
